We go through eight molecules from ChEMBL document CHEMBL1154578, “Aminosterols from the dogfish shark Squalus acanthias” (2000).

Common to all, as to assay type: functional
The subject of one assay is Candida albicans. The experiment in a line: Antimicrobial activity against Candida albicans ATCC 90028. Summed up: (§1)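 Broth microdilution MIC: log-phase microbes at (0.9-1.1) × 10⁵ cfu/mL in 0.5× trypticase soy broth, exposed to increasing amounts of aminosterol in microtiter plates, incubated at 37 °C for 18-24 h. Aminosterol starting solutions at 2 mg/mL in 250 mM sodium acetate, pH 6.6.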

A further assay concerns Escherichia coli. The experiment in a line: Antimicrobial activity against Escherichia coli ATCC 25922. Summed up:
as §1

A further assay has as its system Staphylococcus aureus. The assay can be described thus: Antimicrobial activity against Staphylococcus aureus ATCC 29218. The note with it: ATCC 29213, in the assay text read “ATCC 29213” for “ATCC 29218”. Summed up: as §1
The subject of another assay is Pseudomonas aeruginosa. The experiment in a line: Antimicrobial activity against Pseudomonas aeruginosa ATCC 27853. Summed up:
as §1

Values after ≈ are worked out from the molar mass of the structure shown.

For the molecule `C=C(C)C(=O)CC[C@@H](C)[C@H]1CC[C@H]2[C@@H]3[C@H](O)C[C@H]4C[C@@H](NCCCNCCCCN)CC[C@]4(C)[C@H]3CC[C@]12C`, the MIC with Candida albicans was 2 µg/mL (≈ 3.68 µM); with Escherichia coli, 16 µg/mL (≈ 29.4 µM); in the assay on Staphylococcus aureus, 2 µg/mL (≈ 3.68 µM); against Pseudomonas aeruginosa it was 16 µg/mL (≈ 29.4 µM).

Turning to `CC(COS(=O)(=O)O)C(=O)CC[C@@H](C)[C@H]1CC[C@H]2[C@@H]3[C@H](O)C[C@H]4C[C@@H](NCCCNCCCCN)CC[C@]4(C)[C@H]3CC[C@]12C` (some centres not stated), the MIC is 32 µg/mL (≈ 49.8 µM) against Candida albicans, 128 µg/mL (≈ 199 µM) against Escherichia coli, 8 µg/mL (≈ 12.5 µM) against Staphylococcus aureus and 128 µg/mL (≈ 199 µM) against Pseudomonas aeruginosa.

On to `CC(COS(=O)(=O)O)[C@H](O)CC[C@@H](C)[C@H]1CC[C@H]2[C@@H]3[C@H](O)C[C@H]4C[C@@H](NCCCNCCCCN)CC[C@]4(C)[C@H]3CC[C@]12C` (some centres not stated), for which the MIC came out at 16 µg/mL (≈ 24.8 µM) against Candida albicans, 128 µg/mL (≈ 199 µM) in the assay on Escherichia coli, 4 µg/mL (≈ 6.21 µM) against Staphylococcus aureus and 32 µg/mL (≈ 49.7 µM) in the assay on Pseudomonas aeruginosa.

As for `CC(CSCC(N)C(=O)O)C(=O)CC[C@@H](C)[C@H]1CC[C@H]2[C@@H]3[C@H](O)C[C@H]4C[C@@H](NCCCNCCCCN)CC[C@]4(C)[C@H]3CC[C@]12C` (some centres not stated), the MIC in the assay on Candida albicans worked out at 128 µg/mL (≈ 192 µM); against Escherichia coli, 256 µg/mL (≈ 385 µM); against Staphylococcus aureus, 8 µg/mL (≈ 12 µM); in the assay on Pseudomonas aeruginosa it was 256 µg/mL (≈ 385 µM).

As for `CC(C)[C@](CO)(CC[C@@H](C)[C@H]1CC[C@H]2[C@@H]3[C@H](O)C[C@H]4C[C@@H](NCCCNCCCCN)CC[C@]4(C)[C@H]3CC[C@]12C)OS(=O)(=O)O`, the minimal inhibitory concentration (MIC) in the assay on Candida albicans turned out to be 32 µg/mL (≈ 48.6 µM); with Escherichia coli it was 8 µg/mL (≈ 12.2 µM); against Staphylococcus aureus, 2 µg/mL (≈ 3.04 µM); in the assay with Pseudomonas aeruginosa, 16 µg/mL (≈ 24.3 µM).

With `CC(C)[C@@H](CC[C@@H](C)[C@H]1CC[C@H]2[C@@H]3[C@H](O)C[C@H]4C[C@@H](NCCCNCCCCN)CC[C@]4(C)[C@H]3C[C@H](O)[C@]12C)OS(=O)(=O)O`, the MIC in the assay on Candida albicans was 32 µg/mL (≈ 49.7 µM); with Escherichia coli it was 16 µg/mL (≈ 24.8 µM); against Staphylococcus aureus, 8 µg/mL (≈ 12.4 µM); with Pseudomonas aeruginosa it was 16 µg/mL (≈ 24.8 µM).

For `CC(C)[C@@H](CC[C@@H](C)[C@H]1CC[C@H]2[C@@H]3[C@H](O)C[C@H]4C[C@@H](NCCCNCCCCN)CC[C@]4(C)[C@H]3CC[C@]12C)OS(=O)(=O)O` [SQUALAMINE], the MIC in the assay on Candida albicans stood at 16 µg/mL (≈ 25.5 µM); against Escherichia coli, 4 µg/mL (≈ 6.37 µM); in the assay on Staphylococcus aureus, 1 µg/mL (≈ 1.59 µM); with Pseudomonas aeruginosa, 16 µg/mL (≈ 25.5 µM).

As for `CC(C)[C@@H](CC[C@@H](C)[C@H]1CC[C@H]2[C@@H]3[C@H](O)C[C@H]4C[C@@H](NCCCNCCCCNCCCN)CC[C@]4(C)[C@H]3CC[C@]12C)OS(=O)(=O)O` [TRODUSQUEMINE], the minimal inhibitory concentration (MIC) in the assay with Candida albicans came to 4 µg/mL (≈ 5.84 µM); against Escherichia coli it was 1 µg/mL (≈ 1.46 µM); in the assay on Staphylococcus aureus it was 1 µg/mL (≈ 1.46 µM); against Pseudomonas aeruginosa, 4 µg/mL (≈ 5.84 µM).
